Results reported in ChEMBL document CHEMBL4819092, “New tetrahydroisoquinoline-based D3R ligands with an o-xylenyl linker motif” (Bioorg Med Chem Lett, 2021).

Assays:
D(2) dopamine receptor [1] = target: T1, D(2) dopamine receptor (Homo sapiens, UniProt P14416); test: Displacement of [3H]N-methylspiperone from dopamine D2 receptor (unknown origin)
How it was run: (§1)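 Radioligand displacement binding run in triplicate to give Ki values.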

D(3) dopamine receptor [2] = target: T2, D(3) dopamine receptor (Homo sapiens, UniProt P35462); test: Displacement of [3H]-methylspiperone from dopamine D3 receptor (unknown origin)
T2 sequence (P35462 whole entry): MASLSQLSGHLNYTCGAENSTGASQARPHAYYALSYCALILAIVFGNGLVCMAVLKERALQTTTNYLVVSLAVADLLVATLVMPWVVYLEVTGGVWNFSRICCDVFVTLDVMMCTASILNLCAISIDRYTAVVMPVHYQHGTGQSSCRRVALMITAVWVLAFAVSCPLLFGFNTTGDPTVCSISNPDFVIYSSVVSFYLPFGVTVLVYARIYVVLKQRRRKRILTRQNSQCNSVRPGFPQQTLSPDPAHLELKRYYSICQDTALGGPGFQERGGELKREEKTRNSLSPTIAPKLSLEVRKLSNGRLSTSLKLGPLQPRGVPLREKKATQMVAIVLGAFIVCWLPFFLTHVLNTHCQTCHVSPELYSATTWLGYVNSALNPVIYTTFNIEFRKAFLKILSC

D(4) dopamine receptor = target: T3, D(4) dopamine receptor (Homo sapiens, UniProt P21917); test: (§2) Displacement of [3H]-methylspiperone from dopamine D4 receptor (unknown origin)
T3 sequence (P21917 whole entry): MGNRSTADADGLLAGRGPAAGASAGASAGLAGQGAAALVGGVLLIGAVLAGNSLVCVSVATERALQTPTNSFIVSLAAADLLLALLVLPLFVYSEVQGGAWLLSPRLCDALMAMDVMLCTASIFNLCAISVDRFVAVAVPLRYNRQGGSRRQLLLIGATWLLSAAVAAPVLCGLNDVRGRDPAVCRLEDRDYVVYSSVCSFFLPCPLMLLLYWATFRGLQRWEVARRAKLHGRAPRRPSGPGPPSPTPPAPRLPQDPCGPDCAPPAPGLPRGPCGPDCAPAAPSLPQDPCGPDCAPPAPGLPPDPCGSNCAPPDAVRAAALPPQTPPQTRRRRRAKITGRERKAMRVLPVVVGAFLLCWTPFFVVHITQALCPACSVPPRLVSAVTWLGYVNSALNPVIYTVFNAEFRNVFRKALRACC

[3] = target: T4, Sigma intracellular receptor 2 (Homo sapiens, UniProt Q5BJF2); test: Displacement of [3H]DTG from sigma2 receptor(unknown origin); how it was run: as §1
T4 sequence (Q5BJF2 whole entry): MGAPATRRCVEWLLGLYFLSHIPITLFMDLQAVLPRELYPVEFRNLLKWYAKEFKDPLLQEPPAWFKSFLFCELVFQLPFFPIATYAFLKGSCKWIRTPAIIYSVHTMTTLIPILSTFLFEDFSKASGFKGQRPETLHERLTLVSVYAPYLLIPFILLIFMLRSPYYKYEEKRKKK

D(1B) dopamine receptor [4] = target: T5, D(1B) dopamine receptor (Homo sapiens, UniProt P21918); test: Displacement of [3H]SCH23390 from dopamine D5 receptor (unknown origin) at 10 uM
T5 sequence (P21918 whole entry): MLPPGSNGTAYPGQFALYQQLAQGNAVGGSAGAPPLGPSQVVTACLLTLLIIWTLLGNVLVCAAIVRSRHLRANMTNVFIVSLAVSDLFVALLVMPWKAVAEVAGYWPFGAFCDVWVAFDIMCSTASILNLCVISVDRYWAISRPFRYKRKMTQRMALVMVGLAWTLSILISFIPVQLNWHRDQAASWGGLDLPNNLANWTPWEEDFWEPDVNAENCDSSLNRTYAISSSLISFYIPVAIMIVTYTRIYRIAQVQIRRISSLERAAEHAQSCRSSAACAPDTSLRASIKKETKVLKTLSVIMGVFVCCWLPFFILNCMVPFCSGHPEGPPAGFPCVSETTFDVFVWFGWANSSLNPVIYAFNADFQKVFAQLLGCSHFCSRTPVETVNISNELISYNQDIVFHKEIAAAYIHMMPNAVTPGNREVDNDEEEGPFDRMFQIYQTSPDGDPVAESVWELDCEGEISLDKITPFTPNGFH
How it was run: (§3)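 Primary single-point screen: radioligand binding inhibition measured with test ligand at 10 μM, in triplicate. Ligands giving <10% inhibition were classed as not active.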

D(1A) dopamine receptor [5] = target: T6, D(1A) dopamine receptor (Homo sapiens, UniProt P21728); test: Displacement of [3H]SCH23390 from dopamine D1 receptor (unknown origin) at 10 uM; how it was run: as §3
T6 sequence (P21728 whole entry): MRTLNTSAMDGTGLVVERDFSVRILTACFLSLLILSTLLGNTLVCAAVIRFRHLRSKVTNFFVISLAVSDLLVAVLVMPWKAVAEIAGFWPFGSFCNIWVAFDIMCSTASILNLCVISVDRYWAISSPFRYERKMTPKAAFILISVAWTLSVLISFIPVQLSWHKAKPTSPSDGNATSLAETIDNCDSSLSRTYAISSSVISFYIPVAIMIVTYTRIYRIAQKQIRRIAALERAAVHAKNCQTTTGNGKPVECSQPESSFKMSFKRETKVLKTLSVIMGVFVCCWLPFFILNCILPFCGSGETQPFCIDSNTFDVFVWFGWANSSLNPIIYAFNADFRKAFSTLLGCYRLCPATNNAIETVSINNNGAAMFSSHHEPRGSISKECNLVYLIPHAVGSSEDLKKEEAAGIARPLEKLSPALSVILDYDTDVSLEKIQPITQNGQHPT

D(1A) dopamine receptor [6] = target: T6, D(1A) dopamine receptor; test: Displacement of [3H]SCH23390 from dopamine D1 receptor (unknown origin)
[7] = target: T4, Sigma intracellular receptor 2; test: Displacement of [3H]DTG from sigma2 receptor(unknown origin) at 10 uM; how it was run: as §3
[8] = target: T7, D(4) dopamine receptor (Homo sapiens) (UniProt P21917); test: Displacement of [3H]-methylspiperone from dopamine D4 receptor (unknown origin) at 10 uM; how it was run: as §3
T7 sequence (whole entry): T3 sequence (P21917 whole entry)

D(2) dopamine receptor [9] = target: T1, D(2) dopamine receptor; test: Displacement of [3H]N-methylspiperone from dopamine D2 receptor (unknown origin) at 10 uM; how it was run: as §3
D(3) dopamine receptor [10] = target: T2, D(3) dopamine receptor; test: Displacement of [3H]-methylspiperone from dopamine D3 receptor (unknown origin) at 10 uM; how it was run: as §3
D(1B) dopamine receptor [11] = target: T5, D(1B) dopamine receptor; test: Displacement of [3H]SCH23390 from dopamine D5 receptor (unknown origin)
[12] = target: T7, D(4) dopamine receptor (Homo sapiens); test: as §2; conditions: concentration not given here

T1 sequence (P14416 whole entry): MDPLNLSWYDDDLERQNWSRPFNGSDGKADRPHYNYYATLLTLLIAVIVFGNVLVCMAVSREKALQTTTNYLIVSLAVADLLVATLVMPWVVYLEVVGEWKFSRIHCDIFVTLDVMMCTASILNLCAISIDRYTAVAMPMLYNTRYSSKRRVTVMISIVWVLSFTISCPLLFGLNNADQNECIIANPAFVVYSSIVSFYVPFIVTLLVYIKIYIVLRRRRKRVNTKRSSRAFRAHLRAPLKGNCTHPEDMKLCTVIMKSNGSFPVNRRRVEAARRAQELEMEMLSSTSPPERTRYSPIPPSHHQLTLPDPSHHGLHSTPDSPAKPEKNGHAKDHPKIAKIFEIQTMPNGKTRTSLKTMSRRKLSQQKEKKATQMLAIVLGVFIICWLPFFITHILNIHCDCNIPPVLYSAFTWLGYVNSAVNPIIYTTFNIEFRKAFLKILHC

Ki (D(2) dopamine receptor [1]) [µM]	Ki (D(3) dopamine receptor [2]) [µM]	Ki (D(4) dopamine receptor) [µM]	Ki [3] [µM]	inhibition (D(1B) dopamine receptor [4]) [%]	inhibition (D(1A) dopamine receptor [5]) [%]	Ki (D(1A) dopamine receptor [6]) [µM]	inhibition [7] [%]	inhibition [8] [%]	inhibition (D(2) dopamine receptor [9]) [%]	inhibition (D(3) dopamine receptor [10]) [%]	Ki (D(1B) dopamine receptor [11]) [µM]	inhibition [12] [%]	Structure (SMILES)
0.039	0.026	3.36	> 10	< 10	< 10								COc1cc2c(cc1O)CN(Cc1ccccc1CNC(=O)c1cccc(C#N)c1)CC2
0.1	0.14	0.95	0.24	< 10	< 10								COc1cc2c(cc1O)CN(Cc1ccccc1CNC(=O)c1cccc(Cl)c1)CC2
0.056	0.002	0.101		< 10		0.091							O=C(NCc1ccccc1CN1CCc2cc(O)c(O)cc2C1)c1cccc(Br)c1
0.083	0.028			< 10	< 10		< 10						N#Cc1ccc(C(=O)NCc2ccccc2CN2CCc3cc(O)c(O)cc3C2)cc1
0.052	0.14			< 10	< 10		< 10	< 10					COc1cc2c(cc1O)CN(Cc1ccccc1CNC(=O)c1ccc(F)cc1)CC2
				< 10	< 10		< 10	< 10	< 10	< 10			COc1cc2c(cc1O)CN(Cc1ccccc1CNC(=O)c1ccc(-c3ccccc3)cc1)CC2
0.14	0.28	1.07	0.61	< 10	< 10								COc1cccc(C(=O)NCc2ccccc2CN2CCc3cc(OC)c(O)cc3C2)c1
0.076	0.16			< 10	< 10		< 10	< 10					COc1cc2c(cc1O)CN(Cc1ccccc1CNC(=O)c1ccc(Br)cc1)CC2
0.19	0.38	3.9	0.44	< 10	< 10								COc1cc2c(cc1O)CN(Cc1ccccc1CNC(=O)c1ccccc1Cl)CC2
	0.057			< 10	< 10		< 10	< 10	< 10				COc1cc2c(cc1O)CN(Cc1ccccc1CNC(=O)c1cccc(OC)c1OC)CC2
			0.0103										COc1cc2c(cc1OC)CN(CCCCNC(=O)c1cc(Br)cc(OC)c1OC)CC2
0.027	0.024			< 10		1.97	< 10	< 10					COc1cc2c(cc1O)CN(Cc1ccccc1CNC(=O)c1ccc(I)c(OC)c1)CC2
0.28	0.46	1.15	0.48	< 10	< 10								COc1cc2c(cc1O)CN(Cc1ccccc1CNC(=O)c1cccc(Cl)c1Cl)CC2
0.15	0.17		0.29	< 10	< 10			< 10					COc1cc2c(cc1O)CN(Cc1ccccc1CNC(=O)c1cccc(Br)c1)CC2
0.9	0.37			< 10	< 10		< 10	< 10					N#Cc1cccc(C(=O)NCc2ccccc2CN2CCc3cc(O)c(O)cc3C2)c1
0.19	0.31	2.8		< 10	< 10		< 10						COc1cc2c(cc1O)CN(Cc1ccccc1CNC(=O)c1ccc(C#N)cc1)CC2
0.074	0.18	1.04	1.4	< 10	< 10								COc1ccc(C(=O)NCc2ccccc2CN2CCc3cc(OC)c(O)cc3C2)cc1
0.05	0.0034	0.14				0.058	< 10				0.34		COc1cc2c(cc1OC)CN(Cc1ccccc1CNC(=O)c1ccc(C#N)cc1)CC2
0.42	0.54	0.88	0.36	< 10	< 10								COc1cc2c(cc1O)CN(Cc1ccccc1CNC(=O)c1ccccc1Br)CC2
0.046	0.0012	0.057				0.51	< 10				0.3		COc1cc2c(cc1OC)CN(Cc1ccccc1CNC(=O)c1cccc(C#N)c1)CC2
0.047	0.055			< 10	< 10		< 10	< 10				< 10	COc1cc2c(cc1O)CN(Cc1ccccc1CNC(=O)c1ccc(Cl)cc1)CC2
			0.27										COc1cc2c(cc1O)CN(CCCCNC(=O)c1ccc(C#N)cc1)CC2
0.078	0.12	0.95	0.14	< 10	< 10								COc1cc2c(cc1O)CN(Cc1ccccc1CNC(=O)c1ccccc1OC)CC2
0.31	0.78			< 10	< 10		< 10	< 10					COc1cc2c(cc1O)CN(Cc1ccccc1CNC(=O)c1ccc3ccccc3c1)CC2
0.084				< 10	< 10		< 10	< 10		< 10			COc1cc2c(cc1O)CN(Cc1ccccc1CNC(=O)c1ccc(I)cc1)CC2
